Here are results for 20 compounds from ChEMBL document CHEMBL2424583, “Structure-activity relationship and in vitro and in vivo evaluation of the potent cytotoxic anti-microtubule agent N-(4-methoxyphenyl)-N,2,6-trimethyl-6,7-dihydro-5H-cyclopenta[d]pyrimidin-4-aminium chloride and its analogues as antitumor agents” (J Med Chem, 2013).

The structures appear in SMILES notation. Active and inactive are the calls of the source. The calls are words filed in the database; no cut-off is given here.

In assay [1] the test system is A10. Put plainly: Induction of microtubule depolymerization in rat A10 cells up to 10 uM after 18 hrs by indirect immunofluorescence assay. It is filed as cell-based. Summed up:
(§1)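 A-10 cells were exposed to vehicle or compound for 18 h, fixed, and microtubules were visualized by indirect immunofluorescence. EC50 is the concentration causing about 50% microtubule loss, from at least three independent experiments.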

Assay [2] has as its system MDA-MB-435. Put plainly: Cytotoxicity against human MDA-MB-435 cells assessed as growth inhibition after 48 hrs by SRB assay. The assay is classed as functional, cell-based. The conditions noted are these: MDA-MB-435, 48 h.
A short description of assay [3]: Induction of microtubule depolymerization in rat A10 cells after 18 hrs by indirect immunofluorescence assay. The assay is classed as cell-based. Summed up: as §1
In assay [4] the test system is A10. The assay can be described thus: Induction of microtubule depolymerization in rat A10 cells up to 40 uM after 18 hrs by indirect immunofluorescence assay. It is filed as cell-based. Summed up: as §1
Assay [5] addresses Tubulin (Sus scrofa) (UniProt P02554+P02550). Put plainly: Displacement of [3H]-colchicine from pig brain tubulin at 1 uM after 10 mins by scintillation counting analysis relative to control.

Sequence of Tubulin (Sus scrofa) (P02550 whole entry, looked up): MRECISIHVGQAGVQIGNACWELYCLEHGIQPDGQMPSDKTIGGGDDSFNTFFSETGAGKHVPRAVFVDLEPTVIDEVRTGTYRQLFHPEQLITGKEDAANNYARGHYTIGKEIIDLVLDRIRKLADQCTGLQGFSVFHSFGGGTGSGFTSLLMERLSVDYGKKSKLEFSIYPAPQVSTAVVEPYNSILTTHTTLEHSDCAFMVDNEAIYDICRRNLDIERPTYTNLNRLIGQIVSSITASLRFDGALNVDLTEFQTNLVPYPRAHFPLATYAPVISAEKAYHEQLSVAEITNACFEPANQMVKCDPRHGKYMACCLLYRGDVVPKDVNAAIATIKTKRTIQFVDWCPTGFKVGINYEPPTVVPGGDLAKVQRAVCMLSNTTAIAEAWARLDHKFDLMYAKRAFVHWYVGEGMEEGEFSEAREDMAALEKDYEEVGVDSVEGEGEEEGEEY
Sequence of Tubulin (Sus scrofa) (P02554 whole entry, looked up): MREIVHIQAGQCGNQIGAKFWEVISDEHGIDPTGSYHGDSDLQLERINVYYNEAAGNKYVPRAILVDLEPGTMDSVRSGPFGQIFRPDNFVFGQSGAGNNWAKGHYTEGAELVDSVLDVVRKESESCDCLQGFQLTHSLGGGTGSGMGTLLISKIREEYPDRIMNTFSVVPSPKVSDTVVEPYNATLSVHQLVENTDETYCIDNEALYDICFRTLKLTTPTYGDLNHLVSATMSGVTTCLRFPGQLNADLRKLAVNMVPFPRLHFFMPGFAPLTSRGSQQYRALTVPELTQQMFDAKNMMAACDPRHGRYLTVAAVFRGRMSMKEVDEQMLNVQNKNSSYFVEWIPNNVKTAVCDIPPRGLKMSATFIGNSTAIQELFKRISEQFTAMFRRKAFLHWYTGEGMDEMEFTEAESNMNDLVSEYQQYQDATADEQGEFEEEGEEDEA

One may read the IC50 as the point on the concentration scale where inhibition reaches its midpoint. On to `COc1cccc(N(C)c2nc(N)nc3c2CCC3)c1`, for which the outcome in assay [1] was inactive. For the same compound, the IC50 in assay [2] was above 1000 nM.

In general, EC50 refers to the concentration at which the effect is half-maximal. `C=CC1Cc2nc(N)nc(N(C)c3ccc(OC)cc3)c2C1` (racemic) returned an EC50 in assay [3] of 899 nM. Moreover, the IC50 in assay [2] came out at 205 nM.

For the compound `CCOc1ccc(N(C)c2nc(N)nc3c2CCC3)cc1`, the concentration giving a half-maximal response (EC50) in assay [3] came out at 148 nM. In addition, in assay [2], the half-inhibitory concentration (IC50) turned out to be 20.3 nM.

Turning to `CSc1ccc(N(C)c2ncnc3c2CCC3)cc1`, a half-maximal effect in assay [3] (EC50) was put at 675 nM. For the same compound, in assay [2], the IC50 is 42.8 nM.

On to `CN(c1ccc(Cl)cc1)c1ncnc2c1CCC2`, for which the result in assay [1] was inactive.

Take `C=CC1Cc2nc(C)nc(N(C)c3ccc(OC)cc3)c2C1` (racemic): in assay [3], the 50% effective concentration (EC50) amounted to 140 nM. In addition, the IC50 in assay [2] stood at 73.2 nM.

For the compound `COc1ccc(N(C)c2ncnc3c2CCC3)cc1`, in assay [3], a half-maximal effect (EC50) was put at 655 nM. Also, the IC50 in assay [2] was 43 nM.

On to `COc1ccc(Nc2nc(N)nc3c2CC(C)C3)cc1` (racemic), for which the outcome in assay [4] was inactive. For the same compound, the 50% inhibitory concentration (IC50) in assay [2] was above 10000 nM.

With `COc1ccccc1N(C)c1nc(N)nc2c1CCC2`, the result in assay [1] was inactive. Also, the half-maximal inhibitory concentration (IC50) in assay [2] was above 1000 nM.

For `Cc1ccc(N(C)c2ncnc3c2CCC3)cc1`, the result in assay [1] was inactive.

For `COc1ccc(N(C)c2nc(C)nc3c2C(C)CC3)cc1` (racemic), the EC50 in assay [3] amounted to 47 nM. Besides, the IC50 in assay [2] is 18.8 nM.

In turn, `CCOc1ccc(N(C)c2nc(C)nc3c2CCC3)cc1` returned an EC50 in assay [3] of 64 nM. Besides, the half-maximal inhibitory concentration (IC50) in assay [2] was determined as 15.1 nM.

`Cc1nc2c(c(N(C)c3cccc(Br)c3)n1)CC(C)C2` (racemic) displayed an EC50 in assay [3] of 15000 nM. Also, the half-maximal inhibitory concentration (IC50) in assay [2] amounted to 1500 nM.

As for `Cc1nc2c(c(N(C)c3ccc(Cl)cc3)n1)CC(C)C2` (racemic), the outcome in assay [4] was inactive. For the same compound, the 50% inhibitory concentration (IC50) in assay [2] stood at 2300 nM.

As for `CCOc1ccc(N(C)c2ncnc3c2CCC3)cc1`, the EC50 in assay [3] amounted to 730 nM. In addition, in assay [2], the concentration for half-maximal inhibition (IC50) amounted to 48.7 nM.

The term inhibition denotes how much of the control response was suppressed. A low value points to a weak effect. Take `COc1ccc(/C=C\c2cc(OC)c(OC)c(OC)c2)cc1O` [COMBRETASTATIN A4]: the inhibition in assay [5] worked out at 80%. The 50% effective concentration (EC50) in assay [3] was 7 nM.

`CSc1ccc(N(C)c2nc(C)nc3c2CC(C)C3)cc1` (racemic): the concentration for a half-maximal effect (EC50) in assay [3] came out at 64 nM. In addition, the IC50 in assay [2] came to 15.6 nM.

In assay [3], `Cc1ccc(N(C)c2nc(C)nc3c2CCC3)cc1` gave an EC50 of 10500 nM. Further, the IC50 in assay [2] worked out at 360 nM.

`COc1ccc(N(C)c2nc(N)nc3c2CCC3)cc1` returned an EC50 in assay [3] of 110 nM. For the same compound, the half-maximal inhibitory concentration (IC50) in assay [2] came out at 16.7 nM.

For the compound `COc1ccc(N(C)c2nc(N)nc3c2CC(C)C3)cc1` (racemic), the concentration for a half-maximal effect (EC50) in assay [3] turned out to be 143 nM. Besides, the IC50 in assay [2] was determined as 29.9 nM.
